The source of these data is paper PMC8204328 (ACS Pharmacology & Translational Science, 2021).

The structures appear in SMILES notation.

The subject of data set [1] is lean wild-type mice. The data set is described as follows: Upper GI motility. It is filed as in vivo, mouse. In outline: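 Upper gastrointestinal motility by charcoal transit in lean wild-type mice. The CB1R agonist ACEA is given intraperitoneally at 10 mg/kg, with or without test compound. Test compound is also given without agonist to assess motility alone.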
The test system of data set [2] is C2C12 mouse muscle myotubes. The data set is described as follows: Insulin-induced Akt-2 phosphorylation in C2C12 myotubes. It is filed as cell-based. The following applies: 100 nM insulin; CP-55940 5 μM. The procedure, abridged:
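Cultured C2C12 mouse muscle myotubes, mock- or βArr2-siRNA-transfected, exposed to 100 nM insulin with or without the CB1R agonist CP-55940 (5 μM) and test compound (100 nM). Akt phosphorylation by Western blot, β-actin loading control, densitometry quantification; each treatment in duplicate cell aliquots.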

Data set [3] relates to M384S, I105A and M109A mutant hCB1R. The data set is described as follows: CP55,940-induced βArr2 recruitment in HEK cells expressing mutant hCB1R. The class given is cell-based, human. The following applies: mutations M384S.
For data set [4] the following is noted: acute oral 3 mg/kg, male wild-type mice; cited from earlier work.
For data set [5], the target named is hCB1R (Homo sapiens, UniProt P21554). The class given is cell-based.
For data set [6], the system named is mice. Put plainly: Elevated plus maze test. It is filed as in vivo, mouse. The procedure, abridged: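 The elevated plus maze scores anxiety-like behavior in male wild-type mice after acute oral dosing or 28 days of daily oral dosing with test compound or reference antagonist. Mean ± SEM of 4–6 independent experiments.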
The test system of data set [7] is mice. Put plainly: Hyperambulatory activity in drug-naïve mice. It is filed as in vivo, mouse. The following applies: single oral 3 mg/kg, βArr2-KO mice and wild-type littermates.

Sequence of hCB1R (P21554 whole entry): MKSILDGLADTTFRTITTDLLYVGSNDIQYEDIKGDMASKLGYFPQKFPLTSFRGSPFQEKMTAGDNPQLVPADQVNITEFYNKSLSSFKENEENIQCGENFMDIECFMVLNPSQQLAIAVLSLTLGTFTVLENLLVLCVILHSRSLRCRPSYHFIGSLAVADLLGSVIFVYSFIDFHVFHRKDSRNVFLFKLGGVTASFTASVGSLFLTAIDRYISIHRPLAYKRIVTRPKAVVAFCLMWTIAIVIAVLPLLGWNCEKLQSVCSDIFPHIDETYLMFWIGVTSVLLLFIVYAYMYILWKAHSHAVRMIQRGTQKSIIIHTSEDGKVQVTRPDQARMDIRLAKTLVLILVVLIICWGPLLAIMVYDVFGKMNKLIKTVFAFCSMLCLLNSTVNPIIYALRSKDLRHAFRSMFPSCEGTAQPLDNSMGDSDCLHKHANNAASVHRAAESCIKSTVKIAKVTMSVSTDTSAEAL

For `CCCCC/C=C\C/C=C\C/C=C\C/C=C\CCCC(=O)NCCCl` [ACEA, arachidonoyl chloroethylamine], the “inhibition of upper GI motility” value in data set [1] (10 mg/kg intraperitoneal, lean wild-type mice) is listed as 60%. Besides, the “inhibition of upper GI motility, wild-type versus βArr2-KO mice” value in data set [1] (ACEA alone) is recorded as “to the same extent”.

As to `CCCCCCC(C)(C)c1ccc([C@@H]2C[C@H](O)CC[C@H]2CCCO)c(O)c1` [CP-55940], in data set [2], the “effect on insulin-induced Akt-2 phosphorylation” value was “significantly inhibited”. The “CP-55940-induced βArr2 recruitment at mutant hCB1R” value in data set [3] was “suppression”.

Take `CN=C(NS(=O)(=O)c1ccc(Cl)cc1)N1C[C@H](c2ccccc2)C(c2ccc(Cl)cc2)=N1` [ibipinabant]: in data set [4], the brain/plasma ratio is listed as 22%. In addition, in data set [5], the “bias (G/βArr)” value is “≈ 2”.

As for `Cc1c(C(=O)NN2CCCCC2)nn(-c2ccc(Cl)cc2Cl)c1-c1ccc(Cl)cc1` [rimonabant], the “anxiogenic behavior, elevated plus maze” value in data set [6] (acute oral, MRI-1891 up to 30 mg/kg, rimonabant 3 mg/kg) is “highly anxiogenic”; in data set [6] (chronic 28 days, MRI-1891 1 and 10 mg/kg/day, rimonabant 3 mg/kg/day) it was “induced strong anxiety”. Further, the “anxiogenic response, elevated plus maze” value in data set [6] (single oral 3 mg/kg, βArr2-KO mice and wild-type littermates) is recorded as “identical, strong anxiogenic responses in both strains”. Besides, the “upper GI motility in the absence of CB1R agonist (in vivo inverse agonism)” value in data set [1] (MRI-1891 3 and 10 mg/kg) was “similar”. Moreover, in data set [7], the hyperambulatory activity entry is “similar, long-lasting hyperambulatory activity”.
